Converted amounts (≈) assume the structure as drawn.
Assays:
Assay type in all cases: functional
[1] = test system: Staphylococcus aureus; test: Antibacterial activity against Staphylococcus aureus strain St au 33591 MRSA
How it was run: (§1)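 Broth microdilution MIC run to NCCLS standards: serial 2-fold dilutions in cation-adjusted Mueller–Hinton broth, inoculum ~5 × 10^5 CFU/mL, incubated 35 °C for 18–24 h. Trays were read by eye, and the MIC was taken as the lowest concentration giving complete growth inhibition (no visible turbidity).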

[2] = test system: Escherichia coli; test: Antibacterial activity against Escherichia coli strain 25922; how it was run: as §1
[3] = test system: Pseudomonas aeruginosa; test: Antibacterial activity against Pseudomonas aeruginosa strain 27853; how it was run: as §1
[4] = test system: Staphylococcus aureus; test: Antibacterial activity against Staphylococcus aureus strain St au 29213; how it was run: as §1
[5] = test system: Enterococcus faecalis; test: Antibacterial activity against Enterococcus faecalis strain 29212; how it was run: as §1

| MIC [1] [µg/mL] | MIC [2] [µg/mL] | MIC [3] [µg/mL] | MIC [4] [µg/mL] | MIC [5] [µg/mL] | SMILES |
| --- | --- | --- | --- | --- | --- |
| 3.13 (≈ 7.32 µM) | 6.25 (≈ 14.6 µM) | 50 (≈ 117 µM) | 3.13 (≈ 7.32 µM) | 25 (≈ 58.5 µM) | COc1c(N2CCC(CN)C2)c(F)cc2c(=O)c(C(=O)O)cn(-c3ccc(O)cc3)c12 (stereo not given) |
| 0.4 (≈ 0.942 µM) | 1.56 (≈ 3.68 µM) | 1.56 (≈ 3.68 µM) | 0.4 (≈ 0.942 µM) | 3.13 (≈ 7.37 µM) | O=C(O)c1cn(-c2ccc(O)cc2)c2nc(N3CC4CCCNC4C3)c(F)cc2c1=O (stereo not given) |
| 0.78 (≈ 1.77 µM) | 0.4 (≈ 0.91 µM) | 3.13 (≈ 7.12 µM) | 0.78 (≈ 1.77 µM) | 6.25 (≈ 14.2 µM) | COc1c(N2C[C@@H](N)C3(CC3)C2)c(F)cc2c(=O)c(C(=O)O)cn(-c3ccc(O)cc3)c12 |
| 0.78 (≈ 2.03 µM) | 1.56 (≈ 4.06 µM) | 1.56 (≈ 4.06 µM) | 0.78 (≈ 2.03 µM) | > 50 | NC1CCN(c2nc3c(cc2F)c(=O)c(C(=O)O)cn3-c2ccc(O)cc2)C1 (stereo not given) |
| 1.56 (≈ 3.77 µM) | 1.56 (≈ 3.77 µM) | 6.25 (≈ 15.1 µM) | 1.56 (≈ 3.77 µM) | 25 (≈ 60.5 µM) | COc1c(N2CCC(N)C2)c(F)cc2c(=O)c(C(=O)O)cn(-c3ccc(O)cc3)c12 (stereo not given) |
| 0.4 (≈ 0.968 µM) | 0.78 (≈ 1.89 µM) | 6.25 (≈ 15.1 µM) | 0.2 (≈ 0.484 µM) | 25 (≈ 60.5 µM) | COc1c(N2CCNCC2)c(F)cc2c(=O)c(C(=O)O)cn(-c3ccc(O)cc3)c12 |
| 0.78 (≈ 1.83 µM) | 0.78 (≈ 1.83 µM) | 6.25 (≈ 14.7 µM) | 0.78 (≈ 1.83 µM) | 12.5 (≈ 29.3 µM) | COc1c(N2C[C@@H](C)[C@H](C)C2)c(F)cc2c(=O)c(C(=O)O)cn(-c3ccc(O)cc3)c12 |
| 0.4 (≈ 1.04 µM) | 0.4 (≈ 1.04 µM) | 1.56 (≈ 4.07 µM) | 0.4 (≈ 1.04 µM) | 3.13 (≈ 8.16 µM) | NC1CCN(c2cc3c(cc2F)c(=O)c(C(=O)O)cn3-c2ccc(O)cc2)C1 (stereo not given) |
| 1.56 (≈ 3.79 µM) | 3.13 (≈ 7.61 µM) | 50 (≈ 122 µM) | 1.56 (≈ 3.79 µM) | 25 (≈ 60.8 µM) | C[C@@H](N)[C@H]1CCN(c2cc3c(cc2F)c(=O)c(C(=O)O)cn3-c2ccc(O)cc2)C1 |
| 1.56 (≈ 3.78 µM) | 1.56 (≈ 3.78 µM) | 12.5 (≈ 30.3 µM) | 1.56 (≈ 3.78 µM) | 6.25 (≈ 15.2 µM) | C[C@H](N)[C@@H]1CCN(c2nc3c(cc2F)c(=O)c(C(=O)O)cn3-c2ccc(O)cc2)C1 |
| 0.4 (≈ 0.972 µM) | 0.1 (≈ 0.243 µM) | 3.13 (≈ 7.61 µM) | 0.2 (≈ 0.486 µM) | 3.13 (≈ 7.61 µM) | C[C@@H]1CN(c2cc3c(cc2F)c(=O)c(C(=O)O)cn3-c2ccc(O)cc2)C[C@H](C)N1 |
| 0.1 (≈ 0.235 µM) | 0.1 (≈ 0.235 µM) | 1.56 (≈ 3.67 µM) | 0.1 (≈ 0.235 µM) | 1.56 (≈ 3.67 µM) | COc1c(N2C[C@@H]3[C@@H](N)[C@@H]3C2)c(F)cc2c(=O)c(C(=O)O)cn(-c3ccc(O)cc3)c12 |
| 0.2 (≈ 0.471 µM) | 0.1 (≈ 0.236 µM) | 6.25 (≈ 14.7 µM) | 0.2 (≈ 0.471 µM) | 1.56 (≈ 3.68 µM) | CN1CCC2CN(c3nc4c(cc3F)c(=O)c(C(=O)O)cn4-c3ccc(O)cc3)CC21 (stereo not given) |
| 0.2 (≈ 0.503 µM) | 0.2 (≈ 0.503 µM) | 1.56 (≈ 3.93 µM) | 0.2 (≈ 0.503 µM) | 1.56 (≈ 3.93 µM) | C[C@@H]1CN(c2cc3c(cc2F)c(=O)c(C(=O)O)cn3-c2ccc(O)cc2)C[C@H]1N |
| 6.25 (≈ 14.2 µM) | 1.56 (≈ 3.53 µM) | 50 (≈ 113 µM) | 3.13 (≈ 7.09 µM) | 50 (≈ 113 µM) | COc1c(N2C[C@@H](C)N[C@@H](C)C2)c(F)cc2c(=O)c(C(=O)O)cn(-c3ccc(O)cc3)c12 |
| 0.1 (≈ 0.244 µM) | 0.2 (≈ 0.488 µM) | 1.56 (≈ 3.81 µM) | 0.2 (≈ 0.488 µM) | 0.78 (≈ 1.91 µM) | N[C@@H]1CN(c2cc3c(cc2F)c(=O)c(C(=O)O)cn3-c2ccc(O)cc2)CC12CC2 |
| 0.4 (≈ 0.972 µM) | 1.56 (≈ 3.79 µM) | 25 (≈ 60.8 µM) | 0.4 (≈ 0.972 µM) | 6.25 (≈ 15.2 µM) | C[C@H](N)[C@@H]1CCN(c2cc3c(cc2F)c(=O)c(C(=O)O)cn3-c2ccc(O)cc2)C1 |
| 1.56 (≈ 3.78 µM) | 6.25 (≈ 15.2 µM) | 12.5 (≈ 30.3 µM) | 1.56 (≈ 3.78 µM) | 12.5 (≈ 30.3 µM) | C[C@@H](N)[C@H]1CCN(c2nc3c(cc2F)c(=O)c(C(=O)O)cn3-c2ccc(O)cc2)C1 |
| 1.56 (≈ 3.34 µM) | 0.4 (≈ 0.856 µM) | 6.25 (≈ 13.4 µM) | 0.78 (≈ 1.67 µM) | 12.5 (≈ 26.7 µM) | COc1c(N2CC3CCCN(C)C3C2)c(F)cc2c(=O)c(C(=O)O)cn(-c3ccc(O)cc3)c12 (stereo not given) |
